Compound activity from PubChem BioAssay.
Sampled rows, rich in hits. Any-hit rate of the full collection: about 4.1%.
Cl transport mod: KCC2 cotransporter modulators, thallium flux, primary screen, cell-based, HEK293 KCC2, FluoZin-2 fluorescence, MLSMR; 190,000 compounds, 2.2% hits; B-score of Tl+ flux slope (higher = more flux/activation; lower = inhibition) at 10 µM; AID 1456, 2008; Solute carrier family 12 member 5 (Homo sapiens), Q9H2X9; KCC2 cells, thallium flux FluoZin-2 fluorescence;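 active means thallium flux slope and its plate-corrected score both differing from the plate sample mean at a set confidence after two filtering rounds, in either direction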;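 further: slope of fluorescence scaled to starting intensity during 10 to 20 s after thallium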
KCNK9 inh: KCNK9 potassium channel inhibitors, primary screen, HEK293 cells, thallium flux; Potassium channel subfamily K member 9 (Homo sapiens), Q9NPC2; FluxOR thallium flux fluorescence; active compounds read low; B-score at 10 µM; 310,000 compounds, 1.2% hits;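 active means ratio B-score over 3 SD below the library mean, with starting fluorescence within 5 SD of its mean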;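 further: negative B-score means less thallium flux so channel inhibition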
KCNK3 block: human KCNK3 channel inhibitors, primary screen, CHO cells, FluxOR thallium flux, B-score. B-score at 10 µM. 340,000 compounds, 0.84% hits. Potassium channel subfamily K member 3 (Homo sapiens), O14649. FluxOR fluorescence; active compounds read low;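 active means B-score under library mean minus 4 SD, starting fluorescence ratio at most library mean plus 5 SD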;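 further: more negative B-score means stronger inhibition of thallium flux through KCNK3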
hERG rescue: hERG rescue from dofetilide block, primary screen, cell-based, CHO-hERG, FluxOR thallium flux, dofetilide IC70; Voltage-gated inwardly rectifying potassium channel KCNH2 (Homo sapiens), Q12809; dofetilide IC70 present; activation (rescue from dofetilide block), less the hit threshold, % at 10 µM; 310,000 compounds, 0.51% hits; AID 1511, 2009;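 active means activation above the mean of controls blocked by dofetilide plus 5 SD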;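 further: thallium influx through hERG after potassium depolarization seen as dye fluorescence rise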
KCNQ1 act: potentiators or activators of KCNQ1 channel, primary screen, cell-based, thallium flux, high-throughput; Potassium voltage-gated channel subfamily KQT member 1 (Homo sapiens), P51787; CHO-K1 KCNQ1, thallium flux FluxOR fluorescence; active compounds read high; B-score at 10 µM; 310,000 compounds, 0.35% hits; AID 2648, 2010;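 active means fluorescence ratio B-score, a plate-corrected score, at least three library SD, with initial intensity B-score within 5 SD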
Target sequence (P51787 whole entry, looked up): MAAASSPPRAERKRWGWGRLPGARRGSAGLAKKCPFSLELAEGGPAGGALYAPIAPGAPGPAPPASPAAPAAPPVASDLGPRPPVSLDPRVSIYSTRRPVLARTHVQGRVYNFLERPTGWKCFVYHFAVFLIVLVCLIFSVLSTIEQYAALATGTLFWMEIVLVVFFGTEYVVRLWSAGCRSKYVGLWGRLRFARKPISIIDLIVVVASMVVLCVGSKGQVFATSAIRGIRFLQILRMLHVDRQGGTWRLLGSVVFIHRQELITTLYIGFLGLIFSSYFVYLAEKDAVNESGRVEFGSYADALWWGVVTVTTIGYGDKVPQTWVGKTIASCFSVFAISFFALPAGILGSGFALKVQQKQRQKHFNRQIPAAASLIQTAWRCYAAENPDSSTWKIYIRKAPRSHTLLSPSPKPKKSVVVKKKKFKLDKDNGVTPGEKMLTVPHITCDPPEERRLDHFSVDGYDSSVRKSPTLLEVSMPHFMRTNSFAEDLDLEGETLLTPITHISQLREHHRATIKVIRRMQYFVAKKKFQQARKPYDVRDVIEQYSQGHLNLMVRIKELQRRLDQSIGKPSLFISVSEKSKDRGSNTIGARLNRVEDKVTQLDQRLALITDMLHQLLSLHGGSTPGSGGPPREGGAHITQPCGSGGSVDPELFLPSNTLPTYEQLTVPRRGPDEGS
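Doses: Single concentration per compound, DMSO matched to controls | Test system: KCNQ1-transfected CHO-K1 cells | Timing: 90 min dye loading and 20 min compound exposure, both at room temperature | Measured by: Kinetic FluxOR thallium fluorescence, 10-s 1-Hz baseline, 110-s post-stimulus read | Medium: Assay buffer with matched DMSO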
KCNQ1 block: inhibitors of human KCNQ1 channel, primary screen, cell-based, thallium flux, high-throughput | Potassium voltage-gated channel subfamily KQT member 1 (Homo sapiens), P51787 | CHO-K1 KCNQ1, FluxOR thallium flux fluorescence; active compounds read high | B-score at 10 µM | 310,000 compounds, 1.3% hits;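 active means compounds whose thallium flux B-score, printed positive for inhibition, exceeds three library SD while starting fluorescence stays within three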;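 further: channel opened by potassium depolarization with thallium stimulus after 20 min compound exposure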
KCC2 sec1: KCC2 modulators in sodium-free buffer, confirmation, cell-based, HEK293 KCC2, thallium flux, secondary assay; shares compounds with Cl transport mod; FluoZin2 fluorescence; active compounds read high; normalised thallium flux (F/F0 slope) at 10 µM; 3,700 compounds, 15% hits; AID 1713, 2009;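 active means thallium flux slope above the same plate's solvent-only control mean plus 3 SD; inconclusive means the two replicate wells disagree; inactive means no significant difference from solvent-only control wells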
KCC2 bumet counter: thallium flux persisting under bumetanide in KCC2 cells, confirmation, counter-screen for KCC2 modulator project, cell-based, HEK293 KCC2, FluoZin2, secondary assay 3; normalized thallium flux at 10 µM; 3,700 compounds, 49% hits; HEK293-KCC2 + bumetanide/ouabain; active compounds read high; shares compounds with Cl transport mod;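 active means thallium entry rate above the same plate's blocked-transporter control wells by more than 3 SD; inconclusive means the two repeat wells disagree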;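 further: raw slope of fluorescence over initial fluorescence between 10 and 20 s after thallium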
KCC2 secondary2: KCC2 modulators without ouabain present, confirmation, cell-based, HEK293 KCC2, thallium flux, FluoZin2, secondary assay 2; shares compounds with Cl transport mod; 3,700 compounds, 23% hits; normalized thallium flux at 10 µM; thallium flux FluoZin2 fluorescence; actives lie on both sides; F/F0 rise rate, 10–20 s post-thallium;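 active means thallium flux slope more than 3 SD above or below the plate's solvent-only control mean, mostly below; inconclusive means the two repeat wells disagreed; inactive means no significant shift from solvent-only controls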;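 further: raw slope with 0.1% DMSO as baseline and bumetanide as block control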
HEK293 Tl flux: thallium flux modulation in parental HEK cells, confirmation, counter-screen for KCC2 modulator project, cell-based, counterscreen 1 | HEK293 parental cells, thallium flux FluoZin2, ouabain; baseline-ratio fluorescence slope, 10–20 s after thallium | AID 1716, 2009 | thallium flux rate (normalised fluorescence) at 10 µM | shares compounds with Cl transport mod | 3,700 compounds, 46% hits;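 active means thallium flux rate significantly above the same plate's solvent-only control wells, beyond their mean plus 3 SD; inconclusive means the two replicate wells gave conflicting results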
KCC2 retest ouab: KCC2 inhibitors and activators, ouabain retest, confirmation, HEK-KCC2 cells. raw Tl+ flux slope (below DMSO = inhibition, above = activation) at 10 µM. 3,700 compounds, 48% hits. HEK293-KCC2, thallium flux FluoZin2 fluorescence; bidirectional: low = inhibitor, high = activator. shares compounds with Cl transport mod;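 active means thallium flux slope beyond 3 SD from same-plate DMSO control mean in most replicates, usually higher, sometimes lower; inconclusive means repeat tests gave conflicting results; inactive means no significant difference from controls in most replicates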;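 further: slope of initial-normalized fluorescence between seconds 10 and 20 after thallium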
HEK293 Tl flux2: native HEK Tl+ uptake effects, second counter-screen – HEK cells, counterscreen 2, counter-screen for KCC2 modulator project, confirmation. shares compounds with Cl transport mod. HEK293 parental, thallium flux FluoZin-2 fluorescence slope. thallium flux slope at 10 µM. 3,700 compounds, 33% hits;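 active means thallium flux slope above the same plate's solvent-control mean plus 3 SD in both duplicate wells; inconclusive means duplicate wells that disagreed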;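 further: run without ouabain in cells lacking the KCC2 cotransporter; slope of fluorescence scaled to its starting value between 10 and 20 s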
The depositor's hits bear a star; i = inactive; ? = inconclusive; . = no result given.

SMILES	Cl transport mod	KCNK9 inh	KCNK3 block	hERG rescue	KCNQ1 act	KCNQ1 block	KCC2 sec1	KCC2 bumet counter	KCC2 secondary2	HEK293 Tl flux	KCC2 retest ouab	HEK293 Tl flux2
O=C(CCN(CCO)Cc1ccccc1)Nc1ccc(Br)cc1	-0.5	i	i	-8	i	i	.	.	.	.	.	.
O=C1COc2ccc(-c3csc(=Nc4ccc(OC(F)F)cc4)n3CC3CCCO3)cc2N1 (stereo not drawn)	-4.8*	i	i	-4	i	i	0.0071	0.0051	0.028	0.0075	0.017	0.01
Cc1cc(F)ccc1S(=O)(=O)N1CCCOC1CNC(=O)C(=O)NC1CCCC1 (stereo not drawn)	.	i	i	-13	i	i	.	.	.	.	.	.
Cc1c(Cl)cccc1-n1c(SCC(=O)NCc2cccs2)nnc1-c1ccncc1	-1.2	i	i	-7	i	i	0.0099	0.0057	0.036	0.0097*	0.02	0.011
COc1ccc(C(=O)Nc2ccnn2C2CCN(C(=O)c3cc(C)on3)CC2)cc1	.	i	i	-9	i	i	.	.	.	.	.	.
COc1ccc(N2C(=O)CC(N3CCN(S(=O)(=O)c4c(C)cc(C)cc4C)CC3)C2=O)cc1 (stereo not drawn)	.	.	i	.	.	.	.	.	.	.	.	.
COc1ccc(CN(C(=O)c2cc(=O)c3ccccc3o2)C2CCS(=O)(=O)C2)cc1OC (stereo not drawn)	.	i	i	-9	i	i	.	.	.	.	.	.
COc1ccc(-n2c(=S)[nH]c3sc(-c4ccccc4)cc3c2=O)c(OC)c1	9.5*	i	i	-10	i	i	0.014*	0.027*	0.025*	0.02*	?	0.012
Cc1oc(-c2nc3ccccc3n2C)cc1C(=O)c1ccccc1	-2.9*	i	i	-11	i	i	0.0063	0.0051	0.032	0.0036	0.014*	0.011
Cc1cc(NC(=O)CSc2ccc(-c3ccc(F)cc3)nn2)no1	-5.2*	i	i	3	i	i	0.0065	0.005	0.025*	0.0071	?	0.01
O=C(CN(c1ccc2c(c1)OCCO2)S(=O)(=O)c1ccccc1)N1CCN(Cc2ccccc2)CC1	-4.1*	i	i	-8	i	i	0.0061	?	0.023*	0.0072	?	0.01
